For six molecules, IC50 results are on record in ChEMBL document CHEMBL1157465, “Design, synthesis, and biological evaluation of novel 3-aryl-4-(1H-indole-3yl)-1,5-dihydro-2H-pyrrole-2-ones as vascular endothelial growth factor receptor (VEGF-R) inhibitors” (J Med Chem, 2008).

SMILES strings stand for the structures.

Assay [1] deals with T1, Receptor-type tyrosine-protein kinase FLT3 (Homo sapiens, UniProt P36888).
T1 sequence (P36888 whole entry): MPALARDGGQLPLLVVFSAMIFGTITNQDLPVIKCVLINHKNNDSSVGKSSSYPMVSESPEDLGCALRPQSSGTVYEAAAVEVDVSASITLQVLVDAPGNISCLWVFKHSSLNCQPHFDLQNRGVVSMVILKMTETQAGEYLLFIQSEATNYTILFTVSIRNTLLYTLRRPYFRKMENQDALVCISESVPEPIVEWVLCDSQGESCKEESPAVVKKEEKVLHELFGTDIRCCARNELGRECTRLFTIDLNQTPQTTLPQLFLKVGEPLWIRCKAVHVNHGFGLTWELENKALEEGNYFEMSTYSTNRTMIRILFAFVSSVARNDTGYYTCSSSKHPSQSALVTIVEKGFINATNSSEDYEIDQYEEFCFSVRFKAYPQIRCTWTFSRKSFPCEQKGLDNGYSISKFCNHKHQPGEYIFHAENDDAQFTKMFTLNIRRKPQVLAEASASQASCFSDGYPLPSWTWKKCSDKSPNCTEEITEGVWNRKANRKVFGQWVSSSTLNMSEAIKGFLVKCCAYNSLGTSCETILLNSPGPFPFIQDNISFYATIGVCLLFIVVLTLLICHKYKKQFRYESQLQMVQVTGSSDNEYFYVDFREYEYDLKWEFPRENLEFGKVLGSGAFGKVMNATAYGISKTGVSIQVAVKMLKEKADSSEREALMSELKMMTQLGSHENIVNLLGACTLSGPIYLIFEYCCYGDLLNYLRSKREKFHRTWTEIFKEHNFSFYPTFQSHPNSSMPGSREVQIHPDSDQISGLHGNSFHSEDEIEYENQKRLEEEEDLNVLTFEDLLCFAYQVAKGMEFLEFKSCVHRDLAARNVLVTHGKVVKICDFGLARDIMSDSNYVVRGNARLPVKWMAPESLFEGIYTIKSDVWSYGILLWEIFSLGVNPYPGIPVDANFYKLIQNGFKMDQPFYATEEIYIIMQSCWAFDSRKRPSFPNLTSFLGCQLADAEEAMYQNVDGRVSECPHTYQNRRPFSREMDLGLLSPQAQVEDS
Description: Inhibition of human recombinant FLT3. In a few lines: (§1)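 Human kinases expressed in Sf9 cells via baculovirus as GST or His fusions and affinity purified. 33PanQinase assay in 60 mM HEPES-NaOH pH 7.5, 3 mM MgCl2, 3 mM MnCl2, 3 µM orthovanadate, 1.2 mM DTT, 1 µM [γ-33P]ATP, 1% DMSO; 30 °C, 80 min. Substrates: poly(Glu,Tyr) 4:1 for ERBB2, IGF1-R and SRC; poly(Ala,Glu,Lys,Tyr) 6:2:5:1 for FLT3. IC50 from 10 concentrations by scintillation counting.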

Assay [2] addresses T2, NUAK family SNF1-like kinase 1 (Homo sapiens, UniProt O60285).
T2 sequence (O60285 whole entry): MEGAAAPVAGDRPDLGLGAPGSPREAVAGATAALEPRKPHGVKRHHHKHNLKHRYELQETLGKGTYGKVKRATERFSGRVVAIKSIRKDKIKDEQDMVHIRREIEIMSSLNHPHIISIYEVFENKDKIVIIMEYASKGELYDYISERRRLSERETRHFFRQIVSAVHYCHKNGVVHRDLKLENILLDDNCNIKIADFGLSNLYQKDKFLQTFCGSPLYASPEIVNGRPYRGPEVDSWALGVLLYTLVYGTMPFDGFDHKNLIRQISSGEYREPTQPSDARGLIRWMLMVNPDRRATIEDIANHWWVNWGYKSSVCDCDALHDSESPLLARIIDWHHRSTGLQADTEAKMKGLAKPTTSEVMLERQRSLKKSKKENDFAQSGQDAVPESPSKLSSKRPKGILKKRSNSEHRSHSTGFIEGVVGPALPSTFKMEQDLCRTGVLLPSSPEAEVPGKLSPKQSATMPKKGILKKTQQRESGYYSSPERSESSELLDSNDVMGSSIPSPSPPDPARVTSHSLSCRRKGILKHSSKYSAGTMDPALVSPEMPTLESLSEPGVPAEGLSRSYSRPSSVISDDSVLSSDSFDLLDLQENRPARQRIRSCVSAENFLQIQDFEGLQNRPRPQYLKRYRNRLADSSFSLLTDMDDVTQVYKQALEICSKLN
In words: Inhibition of human recombinant ARK5. The procedure, abridged: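 Human ARK5 made in Sf9 cells by baculovirus (GST- or His-tagged, affinity-purified) and read by autophosphorylation in a 33PanQinase radiometric assay. Buffer: 60 mM HEPES-NaOH pH 7.5, 3 mM MgCl2, 3 mM MnCl2, 3 µM orthovanadate, 1.2 mM DTT, PEG20000 and 1 µM [γ-33P]ATP.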

A further assay deals with Angiopoietin-1 receptor (Homo sapiens, UniProt Q02763). In words: Inhibition of human recombinant TIE2. The procedure, abridged:
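Recombinant human tyrosine kinases (EPHB4, TIE2, VEGF-R2, VEGF-R3), expressed in Sf9 insect cells as GST- or His-fusions, with poly(Glu,Tyr) 4:1 as substrate. Conditions: 1 µM [γ-33P]ATP, pH 7.5 HEPES buffer with Mg/Mn, DTT and vanadate, 30 °C for 80 min, 1% DMSO. Ten concentrations were tested and IC50 came from scintillation counting of incorporated 33P.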

A further assay concerns the target Focal adhesion kinase 1 (Homo sapiens, UniProt Q05397). In words: Inhibition of human recombinant FAK.
The target of assay [3] is Cyclin-dependent kinase 4/cyclin D1 (Homo sapiens, UniProt P11802). In words: Inhibition of human recombinant CDK4/cyclin D1. It is filed as protein-complex assay. The procedure, abridged:
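CDK4/CycD1 (human, baculovirus/Sf9, affinity-purified) with Rb-CTF as substrate. The radiometric FlashPlate assay held 1 µM [γ-33P]ATP in HEPES-NaOH pH 7.5 with 3 mM MgCl2 and 3 mM MnCl2.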

Assay [4] addresses Serine/threonine-protein kinase B-raf (Homo sapiens, UniProt P15056, V600E). Description: Inhibition of human recombinant B-Raf-V600E mutant. In a few lines: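 Human kinases expressed in Sf9 cells by baculovirus as GST or His fusions and affinity purified. Radiometric 33PanQinase assay: 60 mM HEPES-NaOH pH 7.5, 3 mM MgCl2, 3 mM MnCl2, 3 µM orthovanadate, 1.2 mM DTT, 1 µM [γ-33P]ATP, 50-400 ng enzyme, 1% DMSO; 30 °C, 80 min. Substrates: B-Raf-VE, MEK1 KM; CDK2/CycA, histone H1; CK2-A1, casein; COT, autophosphorylation. IC50 from 10 concentrations; 33Pi incorporation by scintillation.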

The target of the next assay is Aurora kinase B (Homo sapiens, UniProt Q96GD4). Description: Inhibition of human recombinant Aurora B. The procedure, abridged:
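Aurora-A or Aurora-B, human cDNA expressed in Sf9 cells as tagged recombinant protein, phosphorylating Tetra(LRRWSLG). Reactions used 60 mM HEPES pH 7.5, Mg2+/Mn2+ (3 mM each), 1.2 mM DTT, vanadate and 1 µM [γ-33P]ATP, ran 80 min at 30 °C and were stopped with 2% H3PO4.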

The target of assay [5] is Proto-oncogene tyrosine-protein kinase Src (Homo sapiens, UniProt P12931). In words: Inhibition of human recombinant SRC. The procedure, abridged: as §1
Proto-oncogene tyrosine-protein kinase Src, sequence (P12931 2-536 limits assumed): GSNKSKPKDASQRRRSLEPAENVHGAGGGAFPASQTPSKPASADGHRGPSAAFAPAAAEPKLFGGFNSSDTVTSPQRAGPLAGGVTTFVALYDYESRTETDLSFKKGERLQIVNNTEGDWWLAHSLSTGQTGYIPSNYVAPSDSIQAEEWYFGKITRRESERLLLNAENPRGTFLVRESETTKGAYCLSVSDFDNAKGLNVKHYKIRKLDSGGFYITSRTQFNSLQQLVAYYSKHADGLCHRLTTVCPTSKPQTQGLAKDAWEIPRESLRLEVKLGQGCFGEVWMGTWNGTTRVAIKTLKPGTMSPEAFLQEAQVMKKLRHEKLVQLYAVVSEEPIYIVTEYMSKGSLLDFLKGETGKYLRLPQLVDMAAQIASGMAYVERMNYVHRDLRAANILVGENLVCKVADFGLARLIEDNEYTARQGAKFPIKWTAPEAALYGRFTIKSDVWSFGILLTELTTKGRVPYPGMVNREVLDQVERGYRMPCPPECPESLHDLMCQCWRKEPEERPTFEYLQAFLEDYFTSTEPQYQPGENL

Angiopoietin-1 receptor, sequence (Q02763 whole entry, the tested form may be a part): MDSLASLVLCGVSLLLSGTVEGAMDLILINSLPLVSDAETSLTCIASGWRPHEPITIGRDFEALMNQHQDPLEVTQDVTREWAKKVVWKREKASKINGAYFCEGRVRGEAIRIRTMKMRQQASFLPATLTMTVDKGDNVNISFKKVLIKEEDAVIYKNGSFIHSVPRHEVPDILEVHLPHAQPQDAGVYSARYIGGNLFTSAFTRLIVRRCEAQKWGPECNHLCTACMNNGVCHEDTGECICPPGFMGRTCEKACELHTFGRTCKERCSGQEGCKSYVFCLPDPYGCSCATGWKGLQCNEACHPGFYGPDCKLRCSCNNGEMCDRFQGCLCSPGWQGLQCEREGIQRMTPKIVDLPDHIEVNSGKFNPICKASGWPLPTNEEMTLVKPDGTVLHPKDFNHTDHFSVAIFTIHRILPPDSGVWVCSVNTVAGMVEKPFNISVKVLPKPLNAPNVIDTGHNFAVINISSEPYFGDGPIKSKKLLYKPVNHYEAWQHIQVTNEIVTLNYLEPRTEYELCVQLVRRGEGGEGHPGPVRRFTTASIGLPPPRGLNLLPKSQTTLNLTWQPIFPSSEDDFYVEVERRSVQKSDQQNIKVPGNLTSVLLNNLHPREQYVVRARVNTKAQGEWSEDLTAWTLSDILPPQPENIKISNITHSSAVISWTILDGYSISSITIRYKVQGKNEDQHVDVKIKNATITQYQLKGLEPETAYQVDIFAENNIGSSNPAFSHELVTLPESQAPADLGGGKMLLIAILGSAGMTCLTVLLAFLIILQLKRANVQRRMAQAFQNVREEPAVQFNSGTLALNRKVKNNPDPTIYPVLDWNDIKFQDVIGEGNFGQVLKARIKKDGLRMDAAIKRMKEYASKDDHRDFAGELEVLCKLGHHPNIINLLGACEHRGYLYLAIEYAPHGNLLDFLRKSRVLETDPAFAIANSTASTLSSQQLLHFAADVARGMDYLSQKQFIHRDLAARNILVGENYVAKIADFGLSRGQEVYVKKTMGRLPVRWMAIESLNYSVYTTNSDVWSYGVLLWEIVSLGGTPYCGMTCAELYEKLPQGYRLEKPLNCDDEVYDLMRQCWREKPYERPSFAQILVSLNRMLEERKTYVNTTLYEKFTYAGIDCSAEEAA
Focal adhesion kinase 1, sequence (Q05397 whole entry): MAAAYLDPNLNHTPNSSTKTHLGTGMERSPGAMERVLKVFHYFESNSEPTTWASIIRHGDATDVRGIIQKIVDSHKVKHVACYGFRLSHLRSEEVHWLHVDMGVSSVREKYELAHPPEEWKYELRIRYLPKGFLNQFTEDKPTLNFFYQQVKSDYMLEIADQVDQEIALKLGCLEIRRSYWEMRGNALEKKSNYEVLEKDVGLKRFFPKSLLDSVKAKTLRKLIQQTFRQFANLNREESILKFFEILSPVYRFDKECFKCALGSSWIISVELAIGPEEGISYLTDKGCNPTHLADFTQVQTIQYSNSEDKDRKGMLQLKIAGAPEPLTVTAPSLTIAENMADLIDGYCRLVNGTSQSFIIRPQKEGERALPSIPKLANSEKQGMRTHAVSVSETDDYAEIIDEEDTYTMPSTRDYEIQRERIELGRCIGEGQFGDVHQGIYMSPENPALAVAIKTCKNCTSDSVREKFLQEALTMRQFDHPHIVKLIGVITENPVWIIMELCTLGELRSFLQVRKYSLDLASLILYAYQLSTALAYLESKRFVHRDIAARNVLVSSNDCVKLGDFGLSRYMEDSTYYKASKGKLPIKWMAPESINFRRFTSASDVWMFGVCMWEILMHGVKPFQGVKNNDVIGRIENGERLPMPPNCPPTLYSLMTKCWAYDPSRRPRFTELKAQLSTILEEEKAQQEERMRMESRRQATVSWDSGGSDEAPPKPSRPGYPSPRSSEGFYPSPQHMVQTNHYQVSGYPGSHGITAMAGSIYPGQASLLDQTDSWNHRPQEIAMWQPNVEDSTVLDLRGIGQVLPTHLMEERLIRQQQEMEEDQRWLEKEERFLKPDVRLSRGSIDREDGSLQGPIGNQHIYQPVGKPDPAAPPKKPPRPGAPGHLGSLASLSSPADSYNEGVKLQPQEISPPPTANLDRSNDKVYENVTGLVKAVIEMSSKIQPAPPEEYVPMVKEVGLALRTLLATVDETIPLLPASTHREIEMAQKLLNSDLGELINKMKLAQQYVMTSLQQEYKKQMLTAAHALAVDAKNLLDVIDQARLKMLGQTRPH
Cyclin-dependent kinase 4/cyclin D1, sequence (P11802 whole entry): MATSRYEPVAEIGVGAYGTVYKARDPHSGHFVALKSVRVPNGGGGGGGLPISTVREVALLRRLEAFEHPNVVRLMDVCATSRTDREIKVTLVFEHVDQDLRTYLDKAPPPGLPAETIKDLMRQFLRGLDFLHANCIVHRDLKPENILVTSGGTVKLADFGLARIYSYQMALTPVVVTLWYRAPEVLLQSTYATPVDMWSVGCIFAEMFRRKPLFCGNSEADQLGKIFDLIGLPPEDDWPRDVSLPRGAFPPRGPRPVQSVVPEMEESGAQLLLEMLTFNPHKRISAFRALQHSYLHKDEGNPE
Cyclin-dependent kinase 4/cyclin D1, sequence (P24385 whole entry, further chain): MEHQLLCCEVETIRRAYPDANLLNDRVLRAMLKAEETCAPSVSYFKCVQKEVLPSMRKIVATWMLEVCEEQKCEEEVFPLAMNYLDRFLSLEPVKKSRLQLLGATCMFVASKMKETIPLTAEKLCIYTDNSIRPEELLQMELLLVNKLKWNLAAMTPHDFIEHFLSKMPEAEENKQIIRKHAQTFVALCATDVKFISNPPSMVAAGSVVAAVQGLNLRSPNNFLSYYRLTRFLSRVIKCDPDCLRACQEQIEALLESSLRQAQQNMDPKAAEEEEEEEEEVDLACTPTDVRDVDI
Aurora kinase B, sequence (Q96GD4 whole entry): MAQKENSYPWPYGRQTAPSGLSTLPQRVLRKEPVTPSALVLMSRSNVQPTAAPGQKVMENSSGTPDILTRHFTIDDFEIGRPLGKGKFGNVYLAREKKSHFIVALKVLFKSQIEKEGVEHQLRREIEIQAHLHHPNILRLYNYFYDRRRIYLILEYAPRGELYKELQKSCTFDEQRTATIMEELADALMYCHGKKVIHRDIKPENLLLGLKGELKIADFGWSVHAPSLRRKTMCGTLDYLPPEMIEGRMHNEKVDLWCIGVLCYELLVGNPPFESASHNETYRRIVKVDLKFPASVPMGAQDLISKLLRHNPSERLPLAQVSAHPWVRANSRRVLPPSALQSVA
Serine/threonine-protein kinase B-raf, sequence (P15056 2-766 V600E limits assumed): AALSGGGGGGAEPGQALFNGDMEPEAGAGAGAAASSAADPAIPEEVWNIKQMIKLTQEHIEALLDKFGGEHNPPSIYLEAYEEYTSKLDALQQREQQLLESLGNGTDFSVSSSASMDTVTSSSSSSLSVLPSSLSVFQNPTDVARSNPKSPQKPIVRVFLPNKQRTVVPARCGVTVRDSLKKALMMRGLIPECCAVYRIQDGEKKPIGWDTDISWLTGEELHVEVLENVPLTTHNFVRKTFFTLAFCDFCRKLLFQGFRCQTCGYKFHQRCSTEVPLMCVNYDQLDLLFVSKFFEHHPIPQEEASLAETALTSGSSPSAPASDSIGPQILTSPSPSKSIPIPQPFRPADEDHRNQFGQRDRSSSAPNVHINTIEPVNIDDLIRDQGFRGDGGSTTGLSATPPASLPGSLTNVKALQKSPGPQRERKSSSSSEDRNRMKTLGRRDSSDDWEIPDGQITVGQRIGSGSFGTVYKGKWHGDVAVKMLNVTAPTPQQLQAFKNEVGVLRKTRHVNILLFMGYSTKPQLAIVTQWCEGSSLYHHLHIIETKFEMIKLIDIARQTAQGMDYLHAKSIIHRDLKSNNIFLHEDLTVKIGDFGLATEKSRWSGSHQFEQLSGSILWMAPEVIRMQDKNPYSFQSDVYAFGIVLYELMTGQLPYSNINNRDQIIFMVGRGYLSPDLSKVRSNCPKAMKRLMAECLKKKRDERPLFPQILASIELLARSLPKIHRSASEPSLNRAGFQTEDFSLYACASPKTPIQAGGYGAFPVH

One may read the IC50 as the concentration needed to halve the response being measured. With `COc1cc(C2=C(c3cn(CC(O)CO)c4ccccc34)CNC2=O)cc(OC)c1OC` (stereo unspecified), the IC50 in assay [1] came out at 3 µM; in assay [2] it was 34 µM; at Angiopoietin-1 receptor it was 25 µM.

Take `COc1cc(C2=C(c3cn(C)c4ccccc34)C(=O)NC2)cc(OC)c1OC`: the IC50 is 50 µM on Focal adhesion kinase 1; 40 µM in assay [3]; 50 µM in assay [4]; 9.8 µM at Aurora kinase B; 5 µM in assay [1]; 4.9 µM in assay [2].

`COc1cc(C2=C(c3c[nH]c4ccccc34)CNC2=O)cc(OC)c1OC`: the half-inhibitory concentration (IC50) came to 9.5 µM at Focal adhesion kinase 1; 46 µM at Aurora kinase B; 6.1 µM in assay [1]; 14 µM in assay [5]; 5.2 µM on Angiopoietin-1 receptor.

As to `COc1cc(C2=C(c3c[nH]c4ccccc34)C(=O)NC2)cc(OC)c1OC`, the IC50 in assay [3] was found to be 30 µM; at Aurora kinase B it was 2.1 µM; in assay [1] it was 2.2 µM; in assay [5], 41 µM; in assay [2] it was 1.8 µM; on Angiopoietin-1 receptor it was 34 µM.

As to `COc1ccc(C2=C(c3c[nH]c4ccccc34)C(=O)NC2)cc1`, the IC50 in assay [3] is 35 µM; at Aurora kinase B it was 4.9 µM; in assay [1], 9.9 µM; in assay [2], 2 µM.

Take `COc1cc(C2=C(c3cn(COC(C)(C)C)c4ccccc34)CNC2=O)cc(OC)c1OC`: the IC50 on Focal adhesion kinase 1 turned out to be 28 µM; in assay [3], 27 µM; in assay [4] it was 38 µM; at Aurora kinase B, 43 µM; in assay [1], 20 µM; in assay [5], 4.4 µM. Further, the IC50 on Angiopoietin-1 receptor amounted to 11 µM.
